We go through eight compounds from ChEMBL document CHEMBL1157983, “Novel labdane diterpenes from the insecticidal plant hyptis spicigera1” (1999).

Assay [1] has as its system KB. The assay is described as follows: Cytotoxicity against human KB cells after 72 hrs by SRB assay. It is filed as functional. As to conditions: read-out: ED50 (the source's name). Summed up: (§1)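 KB (nasopharyngeal) and HCT-15 (colon) lines kept in RPMI 1640 with 10% FBS at 37 °C, 5% CO2. Log-phase cells were exposed in triplicate to 0.16-20 µg/mL of sample for 72 h. Cell density was read by sulforhodamine staining. ED50 (50% growth inhibition versus control) was estimated from a semilog plot of concentration against percent viable cells. Ellipticine served as positive control.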
A general note: Sulforhodamine B stains cellular protein and so reports cell mass.

The test system of assay [2] is HCT-15. In words: Cytotoxicity against human HCT-15 cells after 72 hrs by SRB assay. It is filed as functional. As to conditions: HCT-15, 72 h, read-out: ED50 (the source's name). Summed up: as §1
The test system of the next assay is Ostrinia nubilalis. The assay is described as follows: Insecticidal activity against Ostrinia nubilalis larvae after 4 to 6 days. It is filed as functional, organism-based. Summed up: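 Samples were dissolved in 95% EtOH and mixed into agar-based meridic diet at final 5, 50 and 100 ppm. European corn borer larvae were reared on it at 25 °C, about 80% RH, with a 16:8 light:dark cycle. Mortality and larval weight were recorded every 4-6 days over the growth period. ANOVA with Tukey's multiple range test.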

Assay [3] has as its system KB. In words: Cytotoxicity against human KB cells up to 20 ug/mL after 72 hrs by SRB assay. It is filed as functional, cell-based. Summed up:
as §1

The subject of assay [4] is HCT-15. The assay is described as follows: Cytotoxicity against human HCT-15 cells at 20 ug/mL after 72 hrs by SRB assay. It is filed as functional, cell-based.

≈ marks a conversion by molar mass, not a printed value. Calls of active or inactive are those of the source. No cut-off for these calls is given here.

Turning to `C=C1[C@H](O)C[C@H]2[C@@](C)(COC(C)=O)CC(=O)C[C@]2(C)[C@H]1CC/C(C)=C\CO`, the EC50 in the assay on KB [1] and with HCT-15 [2] was 11 µg/mL (≈ 29.1 µM) in each case.
Regarding `C=C1[C@H](O)C[C@H]2[C@@](C)(COC(C)=O)C[C@H](O)C[C@]2(C)[C@H]1CC/C(C)=C\COC(C)=O`, in the assay on Ostrinia nubilalis, the outcome was Active. Besides, the outcome in the assay on KB [3] and with HCT-15 [4] was inactive.
`C=C1[C@H](O)C[C@H]2[C@@](C)(COC(C)=O)C[C@H](O)C[C@]2(C)[C@H]1CC/C(C)=C\C=O`: the EC50 with KB [1] and in the assay with HCT-15 [2] was 11 µg/mL (≈ 29.1 µM) in each case.
For `C=C1[C@H](O)C[C@H]2[C@@](C)(COC(C)=O)C[C@H](O)C[C@]2(C)[C@H]1CC/C(C)=C\CO`, the EC50 stood at 19.4 µg/mL (≈ 51 µM) with KB [1] and 8.7 µg/mL (≈ 22.9 µM) with HCT-15 [2].
Take `C=C1[C@H](O)C[C@H]2[C@@](C)(COC(C)=O)C[C@H](O)C[C@]2(C)[C@H]1CCC(C)=O`: the outcome with KB [3] and with HCT-15 [4] was inactive.
As to `C=C1[C@H](O)C[C@@H]2[C@](C)(CO)C[C@@H](O)C[C@@]2(C)[C@H]1CC/C(C)=C\CO`, the outcome in the assay with KB [3] and in the assay on HCT-15 [4] was inactive.
Regarding `Cc1c2ccncc2c(C)c2c1[nH]c1ccccc12` [ELLIPTECINE], the EC50 in the assay on KB [1] stood at 0.1 µg/mL (≈ 0.406 µM); in the assay on HCT-15 [2], 0.17 µg/mL (≈ 0.69 µM).
`C=C1[C@H](OC(C)=O)C[C@H]2[C@@](C)(COC(C)=O)C[C@H](O)C[C@]2(C)[C@H]1CC/C(C)=C\COC(C)=O`: the result in the assay on KB [3] and in the assay on HCT-15 [4] was inactive.
